Calls of active or inactive are those of the source. The rule behind the calls is not given here.

One data set concerns Mus musculus. The data set is described as follows: In-vivo inhibition of MGLL in ICR mouse brain assessed as target engagement at 5 mg/kg, po measured 4 hrs post dose by gel-based ABPP assay relative to control. The class given is functional. More on the design: scale not given: the % may be the effect or the level left. The method, boiled down:
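Mice received a single 5 mg/kg oral gavage dose. Whole brains were collected 4 h post-dose and target engagement was read by gel-based ABPP with FP-Rh probe.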

The next data set has as its target T1, Monoglyceride lipase (Mus musculus, UniProt O35678).
T1 sequence (O35678 whole entry): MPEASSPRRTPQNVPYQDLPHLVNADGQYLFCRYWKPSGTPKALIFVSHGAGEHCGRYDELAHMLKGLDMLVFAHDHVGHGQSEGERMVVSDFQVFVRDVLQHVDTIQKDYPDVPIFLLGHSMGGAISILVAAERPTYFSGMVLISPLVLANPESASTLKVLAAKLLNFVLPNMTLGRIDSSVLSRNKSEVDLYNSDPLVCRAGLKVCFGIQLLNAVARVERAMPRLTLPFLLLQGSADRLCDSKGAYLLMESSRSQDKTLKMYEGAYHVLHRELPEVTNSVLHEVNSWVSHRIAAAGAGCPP
The data set is described as follows: Inhibition of MGLL derived from mouse brain homogenates preincubated for 30 mins followed by JW912 addition after 30 mins by gel-based ABPP assay. The class given is tissue-based.

In data set [1] the target is T2, Platelet-activating factor acetylhydrolase (Homo sapiens, UniProt Q13093).
T2 sequence (Q13093 whole entry): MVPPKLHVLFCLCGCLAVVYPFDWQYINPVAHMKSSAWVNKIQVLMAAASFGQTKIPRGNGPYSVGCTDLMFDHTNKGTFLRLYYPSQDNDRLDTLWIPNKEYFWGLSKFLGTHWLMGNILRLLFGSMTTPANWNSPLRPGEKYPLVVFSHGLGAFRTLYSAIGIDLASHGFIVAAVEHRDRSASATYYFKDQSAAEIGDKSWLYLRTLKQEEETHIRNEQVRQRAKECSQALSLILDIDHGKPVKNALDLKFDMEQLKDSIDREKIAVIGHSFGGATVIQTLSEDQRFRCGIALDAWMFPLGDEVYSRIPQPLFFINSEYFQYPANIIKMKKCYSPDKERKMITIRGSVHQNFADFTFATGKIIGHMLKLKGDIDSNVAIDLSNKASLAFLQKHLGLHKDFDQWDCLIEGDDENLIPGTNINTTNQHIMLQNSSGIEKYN
As to the kind of experiment: Inhibition of PLA2G7 derived from human PC3 cell lysates preincubated for 30 mins followed by JW912 addition after 30 mins by gel-based ABPP assay. The class given is subcellular, Lysate.

For data set [2], the target named is T3, Monoacylglycerol lipase ABHD6 (Homo sapiens, UniProt Q9BV23).
T3 sequence (Q9BV23 whole entry): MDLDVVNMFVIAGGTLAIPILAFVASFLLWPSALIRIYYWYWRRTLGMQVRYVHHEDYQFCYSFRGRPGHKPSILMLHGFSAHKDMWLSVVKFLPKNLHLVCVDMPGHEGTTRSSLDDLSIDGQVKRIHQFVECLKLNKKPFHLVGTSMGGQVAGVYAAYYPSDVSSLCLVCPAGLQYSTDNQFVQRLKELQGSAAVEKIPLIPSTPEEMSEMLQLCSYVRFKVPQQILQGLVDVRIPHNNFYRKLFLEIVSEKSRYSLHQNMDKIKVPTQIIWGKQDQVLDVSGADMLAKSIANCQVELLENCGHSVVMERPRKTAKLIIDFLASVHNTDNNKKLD
The data set is described as follows: Inhibition of ABHD6 derived from human PC3 cell lysates preincubated for 30 mins followed by JW912 addition after 30 mins by gel-based ABPP assay. The class given is subcellular, Lysate.

Data set [3] in a line: Intrinsic clearance in human liver microsomes. The class given is ADME, Microsome. The conditions noted are these: read-out: CLH.

Turning to `O=C(OC(C(F)(F)F)C(F)(F)F)N1CCN(Cc2ccc(Cl)cc2N2CCN(CCF)CC2)CC1`, in the data set with Mus musculus, the Activity amounted to 75%.
As for `O=C(OC(C(F)(F)F)C(F)(F)F)N1CCN(Cc2ccc(Cl)cc2N2CC3CCC(C2)O3)CC1`, the Activity in the data set with Mus musculus amounted to 100%.
On Monoglyceride lipase, `C#Cc1ccc(CN2CCN(C(=O)OC(C(F)(F)F)C(F)(F)F)CC2)c(N2CCCC2)c1` gave a half-maximal inhibitory concentration (IC50) of 159 nM.
Compound `O=C(OC(C(F)(F)F)C(F)(F)F)N1CCN(Cc2ccc(Cl)cc2N2CC[C@H]3CCCN3C2)CC1` registered a 50% inhibitory concentration (IC50) against Monoglyceride lipase of 66 nM. Besides, the Activity in the data set on Mus musculus is on record as 50%.
Compound `O=C(OC(C(F)(F)F)C(F)(F)F)N1CCN(Cc2ccc(C(F)(F)F)cc2N2CCCCC2)CC1` gave an IC50 against Monoglyceride lipase of 130 nM.
In turn, `CN1CC2CN(c3cc(C(F)(F)F)ccc3CN3CCN(C(=O)OC(C(F)(F)F)C(F)(F)F)CC3)CC2C1` (centres undefined) gave an IC50 on Monoglyceride lipase of 239 nM. In the data set on Mus musculus, the outcome was inactive.
In turn, `O=C(OC(C(F)(F)F)C(F)(F)F)N1CCN(Cc2ccc(C(F)(F)F)cc2N2C[C@H]3CC[C@@H](C2)O3)CC1` displayed an IC50 in data set [1] of over 1000 nM. The Activity in the data set with Mus musculus worked out at 100%.
In turn, `O=C(OC(C(F)(F)F)C(F)(F)F)N1CCN(Cc2ccc(C(F)(F)F)cc2N2CC[C@H](O)C2)CC1` displayed a half-inhibitory concentration (IC50) against Monoglyceride lipase of 15 nM. Besides, the Activity with Mus musculus is given as 75%.
With `O=C(OC(C(F)(F)F)C(F)(F)F)N1CCN(Cc2cc(Cl)ccc2N2CCOCC2)CC1`, the IC50 in data set [2] and in data set [1] was over 10000 nM in each case.
In the case of `O=C(OC(C(F)(F)F)C(F)(F)F)N1CCN(Cc2ccc(Cl)cc2N2CCCC2)CC1`, the microsomal CLint in data set [3] was determined as 34 µL/min/mg.
For `O=C(OC(C(F)(F)F)C(F)(F)F)N1CCN(Cc2ccc(C(F)(F)F)cc2N2CCC3(CCOCC3)C2)CC1`, the results for the half-inhibitory concentration (IC50) (in data set [1]; against Monoglyceride lipase) were over 1000 nM and 24 nM, respectively. Also, the Activity with Mus musculus amounted to 75%.
On to `O=C(OC(C(F)(F)F)C(F)(F)F)N1CCN(Cc2cccc(Cl)c2N2CCOCC2)CC1`, for which, in data set [3], the microsomal CLint was 76 µL/min/mg.
`O=C(OC(C(F)(F)F)C(F)(F)F)N1CCN(Cc2ccc(C(F)(F)F)cc2N2CC3COCC3C2)CC1` (centres undefined) showed an IC50 on Monoglyceride lipase of 17 nM. The Activity with Mus musculus amounted to 25%.
In the case of `O=C(OC(C(F)(F)F)C(F)(F)F)N1CCN(Cc2c(Cl)cccc2N2CCOCC2)CC1`, in data set [1], the 50% inhibitory concentration (IC50) is over 10000 nM.
Consider `Cc1cc(Cl)ccc1C(c1ccc(Cl)cc1C)N1CCN(C(=O)OC(C(F)(F)F)C(F)(F)F)CC1`, for which the concentration for half-maximal inhibition (IC50) in data set [2] and in data set [1] was over 10000 nM throughout.
At Monoglyceride lipase, `O=C(OC(C(F)(F)F)C(F)(F)F)N1CCN(Cc2ccc(C(F)(F)F)cc2N2CC[C@@H](O)C2)CC1` showed an IC50 of 8 nM. Besides, in the data set with Mus musculus, the Activity stood at 100%.
With `O=C(OC(C(F)(F)F)C(F)(F)F)N1CCN(Cc2ccc(Cl)cc2N2CCOCC2)CC1`, in data set [3], the microsomal CLint is 45 µL/min/mg.
In turn, `O=C(OC(C(F)(F)F)C(F)(F)F)N1CCN(Cc2ccc(C(F)(F)F)cc2N2[C@@H]3CC[C@H]2COC3)CC1` yielded an IC50 in data set [1] of over 1000 nM. In addition, the Activity in the data set on Mus musculus amounted to 100%.
Take `O=C(OC(C(F)(F)F)C(F)(F)F)N1CCN(C(c2ccc(Cl)cc2)c2ccc(Cl)cc2)CC1`: the concentration for half-maximal inhibition (IC50) in data set [1] was over 1000 nM.
As to `O=C(OC(C(F)(F)F)C(F)(F)F)N1CCN(Cc2ccc(Cl)cc2N2CCCCC2)CC1`, the half-inhibitory concentration (IC50) in data set [1] is over 10000 nM; against Monoglyceride lipase, 120 nM.
`O=C(OC(C(F)(F)F)C(F)(F)F)N1CCN(Cc2ccc(C(F)(F)F)cc2N2CCOCC2)CC1`: the microsomal CLint in data set [3] is 24 µL/min/mg. The Activity with Mus musculus was found to be 100%.

The values are drawn from ChEMBL document CHEMBL4308843, “Identification of ABX-1431, a Selective Inhibitor of Monoacylglycerol Lipase and Clinical Candidate for Treatment of Neurological Disorders” (J Med Chem, 2018).
